What is called Kd is the free concentration of one partner at which half of the binding sites on the other are occupied at equilibrium, for simple one-to-one binding.

Where two headings read alike, the source gives them in different places.

The target in data set [1] is T1, Siderocalin (Scn) (Homo sapiens, UniProt P80188). The settings on record: cited from earlier work.
The conditions of data set [2]: [L] = 10 μmol L^−1, [Fe^III] = 1 μmol L^−1; cited from earlier work.
The target of data set [3] is T1, Siderocalin (Scn). The data set is described as follows: Fluorescence quenching binding assay of Scn. The conditions noted are these: for Kd: 100 nM Scn, TBS pH 7.4, 5% DMSO. The method in brief:
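Recombinant Scn, 100 nM in TBS pH 7.4 with 32 μg/mL ubiquitin and 5% DMSO, was titrated with 2–10 equivalents of substrate. Tryptophan quenching was read at excitation 281 nm and emission 340 nm, corrected for dilution. Metal complexes were formed in situ from a DMSO ligand stock plus 1 eq. metal salt, equilibrated 1 h, and used as a 6 μM working solution. Apo ligands were prepared without metal. Kd came from a one-site nonlinear least-squares fit.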

T1 sequence (P80188 21-198): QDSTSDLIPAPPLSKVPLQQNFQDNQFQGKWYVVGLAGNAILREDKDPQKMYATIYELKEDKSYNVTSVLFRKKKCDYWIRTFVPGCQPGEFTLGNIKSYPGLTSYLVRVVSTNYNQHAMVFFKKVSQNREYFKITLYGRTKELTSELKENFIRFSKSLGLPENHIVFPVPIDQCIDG

On to `CC(=O)N(O)CCCC[C@H](NC(=O)CC(O)(CC(=O)N[C@@H](CCCCN(O)C(C)=O)C(=O)O)C(=O)O)C(=O)O` [aerobactin], for which the “Binding by Scn in words” value in data set [1] (natural siderophores) was “not bound”.

In the case of `O=C1CCC(=O)N(O)CCC(O)CNC(=O)CCC(=O)N(O)CCC(O)CN1` (centres unmarked) [alcaligin], in data set [1] (natural siderophores), the “Binding by Scn in words” value was “not bound”. With `C[C@H]1OC(=O)[C@@H](NC(=O)CNC(=O)c2cccc(O)c2O)[C@@H](C)OC(=O)[C@@H](NC(=O)CNC(=O)c2cccc(O)c2O)[C@@H](C)OC(=O)[C@H]1NC(=O)CNC(=O)c1cccc(O)c1O` [bacillibactin], the results for the “Binding by Scn in words” value in data set [1] (apo siderophore) and in data set [1] (natural siderophores) were “bound with high affinity” and “sequestered”, respectively.

Consider `CC(=O)N(O)CCCCCNC(=O)CCC(=O)N(O)CCCCCNC(=O)CCC(=O)N(O)CCCCCN` [desferrioxamine B], for which the “pM value (pM = -log[Fe^III])” value in data set [2] is on record as 26.6.

Take `O=C(N[C@H]1COC(=O)[C@@H](NC(=O)c2cccc(O)c2O)COC(=O)[C@@H](NC(=O)c2cccc(O)c2O)COC1=O)c1cccc(O)c1O` [enterobactin]: the “Binding by Scn in words” value was “bound with high affinity” in data set [1] (apo siderophore) and “sequestered” in data set [1] (natural siderophores). The “pM value (pM = -log[Fe^III])” value in data set [2] is listed as 35.3. Turning to `O=C(CC(O)(CC(=O)NCCCCNCCCNC(=O)c1ccc(O)c(O)c1)C(=O)O)NCCCCNCCCNC(=O)c1ccc(O)c(O)c1` [petrobactin], the “Binding by Scn in words” value in data set [1] is “not bound”. In the case of `O=C(N[C@H]1COC(=O)[C@@H](NC(=O)c2cc([C@@H]3O[C@H](CO)[C@@H](O)[C@H](O)[C@H]3O)cc(O)c2O)COC(=O)[C@@H](NC(=O)c2cc([C@@H]3O[C@H](CO)[C@@H](O)[C@H](O)[C@H]3O)cc(O)c2O)COC1=O)c1cccc(O)c1O` [salmochelin-S4], the “Binding by Scn in words” value in data set [1] (natural siderophores) is reported as “not bound”.

On to `O=C(NCCN(CCNC(=O)c1cccc(=O)n1O)CCNC(=O)c1cccc(=O)n1O)c1cccc(=O)n1O` [tren(1,2-HOPO)3], for which the Kd was greater than 600 nM in data set [3] (Fe^III complex), 300 ± 30 nM in data set [3] (V^IV complex) and 250 ± 30 nM in data set [3] (no metal (apo ligand)). In addition, the “Scn affinity in words” value in data set [3] (apo ligand, pH 7.4) is on record as “micromolar affinity range”. `Cn1ccc(C(=O)NCCN(CCNC(=O)c2ccn(C)c(=O)c2O)CCNC(=O)c2ccn(C)c(=O)c2O)c(O)c1=O` [tren(Me-3,2-HOPO)3]: the Kd in data set [3] (Fe^III complex) is greater than 600 nM. Turning to `O=C(NCCN(CCNC(=O)c1cccc(O)c1O)CCNC(=O)c1cccc(=O)n1O)c1cccc(O)c1O` [trenCAM2(1,2-HOPO), tren(CAM)2(1,2-HOPO)], the Kd in data set [3] (Fe^III complex) is 0.8 ± 0.3 nM; in data set [3] (V^IV complex), 40 ± 9 nM; in data set [3] (no metal (apo ligand)), 1.4 ± 0.3 nM. For `Cn1ccc(C(=O)NCCN(CCNC(=O)c2cccc(O)c2O)CCNC(=O)c2cccc(O)c2O)c(O)c1=O` [trenCAM2(Me-3,2-HOPO), tren(CAM)2(Me-3,2-HOPO)], in data set [3] (Fe^III complex), binding was put at a Kd of 120 ± 10 nM. Consider `O=C(NCCN(CCNC(=O)c1cccc(O)c1O)CCNC(=O)c1cccc(O)c1O)c1cccc(O)c1O` [trenCAM3, tren(CAM)3], for which the Kd in data set [1] (Fe^III complex) is 0.3 ± 0.1 nM; in data set [3] (V^IV complex), 1.3 ± 0.3 nM; in data set [3] (no metal (apo ligand)), 1.2 ± 0.2 nM. With `O=C(NCCN(CCNC(=O)c1cccc(=O)n1O)CCNC(=O)c1cccc(=O)n1O)c1cccc(O)c1O` [trenCAM(1,2-HOPO)2, tren(CAM)(1,2-HOPO)2], the results for the Kd in data set [3] (Fe^III complex), in data set [3] (V^IV complex) and in data set [3] (no metal (apo ligand)) were 43 ± 2 nM, 220 ± 70 nM and 140 ± 10 nM, respectively. In data set [3] (Fe^III complex), `Cn1ccc(C(=O)NCCN(CCNC(=O)c2cccc(O)c2O)CCNC(=O)c2ccn(C)c(=O)c2O)c(O)c1=O` [trenCAM(Me-3,2-HOPO)2, tren(CAM)(Me-3,2-HOPO)2] yielded a Kd of 150 ± 20 nM.
